Laboratory results from ChEMBL document CHEMBL4390679 (J Med Chem, 2019).
The source made the active and inactive calls. The rule behind the calls is not given here. Starred links: 1 amine or outer side, 2 acyl side, 3 side chain; linkers in the order of their positions; H or OH if unused. Positions of bridges follow the written chain, without caps; N, C: chain ends. Non-standard residues stand in square brackets, D forms with d. Residues, ends and D or L forms follow the SMILES beside them. Abu(4-yl) = O=C([C@H](CC[*:3])N[*:1])[*:2]; N(4-F-Bzl)Gly = O=C(O)CNCc1ccc(F)cc1; X1 = O=C(CN(CCCO)[*:1])[*:2]

What was measured:
[1] = target: T1, Oxytocin receptor (Homo sapiens) (UniProt P30559); assay: Displacement of [3H]OT from recombinant human OTR expressed in HEK293 cell membranes assessed as dissociation half life for [3H]OT binding
T1 sequence (whole entry): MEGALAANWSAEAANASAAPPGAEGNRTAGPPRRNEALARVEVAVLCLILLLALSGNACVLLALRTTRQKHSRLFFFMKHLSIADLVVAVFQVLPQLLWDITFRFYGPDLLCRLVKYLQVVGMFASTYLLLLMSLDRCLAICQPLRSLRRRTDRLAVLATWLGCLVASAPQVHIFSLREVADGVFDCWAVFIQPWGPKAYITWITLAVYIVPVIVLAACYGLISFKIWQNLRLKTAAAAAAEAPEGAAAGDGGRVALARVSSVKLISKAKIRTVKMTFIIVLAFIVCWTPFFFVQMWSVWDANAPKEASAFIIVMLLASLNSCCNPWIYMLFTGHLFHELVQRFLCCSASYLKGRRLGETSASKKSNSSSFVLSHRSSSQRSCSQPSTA
Procedure, shortened: (§1)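 Membranes from HEK-293 cells stably expressing human OTR (5 µg/well) in 50 mM Tris, 10 mM MgCl2, 0.1% BSA, pH 7.4. [3H]OT added at 200 pM, 500 pM and 1 nM; bound and free separated by rapid filtration at multiple time points to build association curves. Kon and Koff fitted; t1/2 from Koff = ln2/t1/2. Two experiments, each in duplicate.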

[2] = tested on: Mus musculus; assay: Antidepressant-like activity in CD38KOCC Slc:ICR mouse model of autism spectrum disorder assessed as immobility time at 100 ng/ml, ip administered as single dose for 30 mins prior to testing measured for last 4 mins of 6 mins test by tail suspension test (reference value: 74.2 +/- 2.9 sec); assay type: functional
[3] = organism: Homo sapiens; assay: Selectivity ratio of EC50 for recombinant human V1a receptor expressed in HEK293 cells to EC50 for recombinant human OTR expressed in HEK293 cells; assay type: cell-based
Procedure, shortened: (§2)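 Agonist response measured in HEK-293 cells stably expressing human OTR, V1aR or V1bR, loaded with 1 µM fura-2/AM for 30 min at 37 °C, washed in HEPES-buffered saline pH 7.4. F340/F380 ratio read every 3 s for 5 min at 37 °C, normalized to baseline and to maximal OT (OTR) or AVP (V1aR, V1bR) response; EC50 taken from these curves. n = 3, 20 cells per dish.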

[4] = Drug level in Slc:ICR mouse cerebrospinal fluid at 100 ng/g, iv measured after 30 mins by LC-MS/MS analysis; assay type: ADME, organism-based; settings: Slc:ICR, cerebrospinal fluid, 100 ng/g, read-out: Drug uptake
Procedure, shortened: (§3)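 Male ICR mice (30 g) were given 100 ng/g i.v. via the tail vein. Blood was taken by cardiac puncture immediately and at 5, 15 and 30 min; CSF was taken at 30 min or 12 h. Plasma was deproteinized with acetonitrile/methanol 1:1 containing [13C6,15N]OT internal standard and analysed by LC-MS/MS (C8 column, SRM).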

[5] = tested on: Mus musculus; assay: Cognition enhancing effect in CD38KOCC Slc:ICR mouse model of autism spectrum disorder assessed as increase in sucrose consumption over water at 100 ng/ml, ip administered as single dose measured after 24 hrs; assay type: functional, organism-based
[6] = target: T2, Vasopressin V1b receptor (Homo sapiens, UniProt P47901); assay: Agonist activity at recombinant human V1b receptor expressed in HEK293 cells assessed as increase in intracellular calcium level measured at 3 secs interval for 5 mins by fura-2/AM dye based micro spectrofluorometric method; assay type: cell-based
T2 sequence (P47901 whole entry): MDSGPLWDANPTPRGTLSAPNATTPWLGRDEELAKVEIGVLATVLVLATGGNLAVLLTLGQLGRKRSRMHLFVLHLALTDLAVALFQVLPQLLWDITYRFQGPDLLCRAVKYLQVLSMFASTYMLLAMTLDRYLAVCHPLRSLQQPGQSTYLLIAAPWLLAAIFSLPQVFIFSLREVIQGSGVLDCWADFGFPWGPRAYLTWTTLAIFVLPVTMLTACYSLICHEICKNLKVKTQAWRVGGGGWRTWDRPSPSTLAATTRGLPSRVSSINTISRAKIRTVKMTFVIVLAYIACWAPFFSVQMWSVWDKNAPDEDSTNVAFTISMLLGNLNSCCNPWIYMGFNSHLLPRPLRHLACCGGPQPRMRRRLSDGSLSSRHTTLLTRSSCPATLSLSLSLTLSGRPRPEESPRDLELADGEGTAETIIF

[7] = tested on: Mus musculus; assay: Cognition enhancing effect in CD38 knock out Slc:ICR mouse sire model of autism spectrum disorder assessed as latency time to retrieve pups by sires at 100 ng/ml, ip administered as single dose measured after 5 hrs by parental retrieval test (reference value: 233 +/- 68 sec); assay type: functional
[8] = target: T3, Oxytocin receptor (Homo sapiens, UniProt P30559); assay: Displacement of [3H]OT from recombinant human OTR expressed in HEK293 cell membranes measured after 1 hr
T3 sequence (P30559 whole entry): T1 sequence (whole entry)

[9] = target: T1, Oxytocin receptor (Homo sapiens); assay: Displacement of [3H]OT from recombinant human OTR expressed in HEK293 cell membranes assessed as dissociation rate constant for [3H]OT binding; procedure, shortened: as §1
[10] = Half life in Slc:ICR mouse plasma during fast phase at 100 ng/g, iv measured for 15 mins by LC-MS/MS analysis; assay type: ADME, organism-based; procedure, shortened: as §3
[11] = tested on: Mus musculus; assay: Cognition enhancing effect in CD38 knock out Slc:ICR mouse sire model of autism spectrum disorder assessed as latency time to retrieve pups by sires at 100 ng/ml, ip administered as single dose measured after 30 mins by parental retrieval test (reference value: 600 sec); assay type: functional
[12] = Drug level in Slc:ICR mouse cerebrospinal fluid at 100 ng/g, iv measured after 12 hrs by LC-MS/MS analysis; assay type: ADME, organism-based; settings: Slc:ICR, cerebrospinal fluid, 100 ng/g, read-out: Drug uptake; procedure, shortened: as §3
[13] = Half life in Slc:ICR mouse plasma during slow phase at 100 ng/g, iv measured for 15 to 60 mins by LC-MS/MS analysis; assay type: ADME, organism-based; procedure, shortened: as §3
[14] = organism: Homo sapiens; assay: Selectivity ratio of EC50 for recombinant human V1b receptor expressed in HEK293 cells to EC50 for recombinant human OTR expressed in HEK293 cells; assay type: cell-based; procedure, shortened: as §2
[15] = target: T1, Oxytocin receptor (Homo sapiens); assay: Displacement of [3H]OT from recombinant human OTR expressed in HEK293 cell membranes assessed as association rate constant for [3H]OT binding; procedure, shortened: as §1
[16] = tested on: Mus musculus; assay: Cognition enhancing effect in CD38KOCC Slc:ICR mouse model of autism spectrum disorder assessed as sucrose consumption over water at 100 ng/ml, ip administered as single dose measured after 60 mins relative to control (reference value: 0.46 +/- 0.04); assay type: functional
[17] = target: T3, Oxytocin receptor; assay: Agonist activity at recombinant human OTR expressed in HEK293 cells assessed as increase in intracellular calcium level measured at 3 secs interval for 5 mins by fura-2/AM dye based micro spectrofluorometric method; assay type: functional, cell-based
[18] = target: Vasopressin V1a receptor (Homo sapiens, UniProt P37288); assay: Agonist activity at recombinant human V1a receptor expressed in HEK293 cells assessed as increase in intracellular calcium level measured at 3 secs interval for 5 mins by fura-2/AM dye based micro spectrofluorometric method; assay type: cell-based
[19] = tested on: Mus musculus; assay: Antidepressant-like activity in CD38KOCC Slc:ICR mouse model of autism spectrum disorder assessed as decrease in immobility time at 100 ng/ml, ip administered as single dose for 24 hrs prior to testing measured for last 4 mins of 6 mins test by tail suspension test
[20] = tested on: Mus musculus; assay: Cognition enhancing effect in CD38 knock out Slc:ICR mouse sire model of autism spectrum disorder assessed as latency time to retrieve pups by sires at 100 ng/ml, ip administered as single dose measured after 12 hrs by parental retrieval test (reference value: 233 +/- 68 sec); assay type: functional
[21] = Plasma concentration in Slc:ICR mouse at 100 ng/g, iv measured immediately by LC-MS/MS analysis; assay type: ADME, organism-based; settings: in vivo; procedure, shortened: as §3
[22] = tested on: Mus musculus; assay: Cognition enhancing effect in CD38 knock out Slc:ICR mouse sire model of autism spectrum disorder assessed as latency time to retrieve pups by sires at 100 ng/ml, ip administered as single dose measured after 24 hrs by parental retrieval test (reference value: 233 +/- 68 sec); assay type: functional
[23] = Stability in mouse plasma assessed as parent compound remaining at 50 ng/ml measured after 2 hrs by LC-MS/MS analysis; assay type: ADME, cell-free; settings: read-out: Stability
Procedure, shortened: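 Pooled mouse plasma spiked to a final 50 ng/mL was incubated at 37 °C for 1–120 min, quenched with acetonitrile/methanol 1:1 plus internal standard, and analysed by LC-MS/MS. Percent of the initial concentration was calculated; 85–115% was taken as acceptable.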

[24] = tested on: Mus musculus; assay: Cognition enhancing effect in CD38 knock out Slc:ICR mouse sire model of autism spectrum disorder assessed as decrease in latency time to retrieve pups by sires at 0.3 mL, ip administered as single dose measured after 6 hrs by parental retrieval test; assay type: functional, organism-based
[25] = tested on: Mus musculus; assay: Cognition enhancing effect in CD38 knock out Slc:ICR mouse sire model of autism spectrum disorder assessed as latency time to retrieve pups by sires at 0.3 mL, ip administered as single dose measured after 30 mins by parental retrieval test (reference value: 600 sec); assay type: functional

Vasopressin V1a receptor, sequence (P37288 whole entry): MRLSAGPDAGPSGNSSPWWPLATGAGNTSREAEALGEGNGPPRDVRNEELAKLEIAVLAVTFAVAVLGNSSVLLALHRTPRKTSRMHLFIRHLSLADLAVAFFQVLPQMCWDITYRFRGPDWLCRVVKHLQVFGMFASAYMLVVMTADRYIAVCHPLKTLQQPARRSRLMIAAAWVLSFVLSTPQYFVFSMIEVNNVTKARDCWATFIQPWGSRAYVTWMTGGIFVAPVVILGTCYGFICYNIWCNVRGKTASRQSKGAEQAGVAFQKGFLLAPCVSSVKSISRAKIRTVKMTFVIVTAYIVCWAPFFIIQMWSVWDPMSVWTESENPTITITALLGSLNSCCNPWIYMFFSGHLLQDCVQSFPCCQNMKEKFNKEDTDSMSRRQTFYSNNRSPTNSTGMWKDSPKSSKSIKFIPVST

Structure (SMILES) | Time [2] | Ratio EC50 [3] | Activity [5] | EC50 [6] | Ki [8] | half-life [10] | half-life [13] | Ratio EC50 [14] | EC50 [17] | EC50 [18] | Activity [19] | Cp [21] | remaining at 2 h, 50 ng/ml [23] | other results
CC[C@H](C)[C@@H]1NC(=O)[C@H](Cc2ccc(O)cc2)NC(=O)[C@@H](N)CSSC[C@@H](C(=O)N(CC(=O)N[C@@H](CC(C)C)C(=O)NCC(N)=O)Cc2ccc(F)cc2)NC(=O)[C@H](CC(N)=O)NC(=O)[C@H](CCC(N)=O)NC1=O (H-CYIQNC[N(4-F-Bzl)Gly]LG-NH2; disulfide 1-6) | 149.5 s | 75.3 | inactive | 0.5 nM | 0.51 nM | 2.84 min | 2.86 min | 17.5 | 0.028 nM | 2.2 nM | inactive | 118 ng/mL | 85 to 115% | T1/2 [1]: 6.38 min; concentration at 0.5 h [4]: 0.1 ng/mL; Time [7]: 381 s; K [9]: 0.1 min⁻¹; Time [11]: 297 s; concentration at 12 h [12]: 0.38 ng/mL; K [15]: 1.05 ×10⁸ /M/min; Ratio [16]: 0.79; Time [20]: 155 s; Time [22]: 413 s
CC[C@H](C)[C@@H]1NC(=O)[C@H](Cc2ccc(O)cc2)NC(=O)[C@@H](N)CCSC[C@@H](C(=O)N(CC(=O)N[C@@H](CC(C)C)C(=O)NCC(N)=O)Cc2ccc(F)cc2)NC(=O)[C@H](CC(N)=O)NC(=O)[C@H](CCC(N)=O)NC1=O (H-[Abu(4-yl)]YIQNC[N(4-F-Bzl)Gly]LG-NH2; thioether 1-6) |  | 45 |  | 0.8 nM | 0.9 nM |  |  | 9 | 0.089 nM | 4 nM |  |  |  | 
CC[C@H](C)[C@@H]1NC(=O)[C@H](Cc2ccc(O)cc2)NC(=O)[C@@H](N)CCSC[C@@H](C(=O)N(CCCO)CC(=O)N[C@@H](CC(C)C)C(=O)NCC(N)=O)NC(=O)[C@H](CC(N)=O)NC(=O)[C@H](CCC(N)=O)NC1=O (H-[Abu(4-yl)]YIQNC[X1]LG-NH2; thioether 1-6) |  | > 66.6 |  | > 10 nM | 3 nM |  |  | > 66.6 | 0.15 nM | > 10 nM |  |  |  | 
CC[C@H](C)[C@@H]1NC(=O)[C@H](Cc2ccc(O)cc2)NC(=O)[C@@H](N)CSSC[C@@H](C(=O)N2CCC[C@H]2C(=O)N[C@@H](CC(C)C)C(=O)NCC(N)=O)NC(=O)[C@H](CC(N)=O)NC(=O)[C@H](CCC(N)=O)NC1=O [OXYTOCIN] | 171 s |  | inactive |  |  | 2.91 min | 8.84 min |  |  |  | inactive | 334 ng/mL | 85 to 115% | Activity [24]: inactive; Time [25]: 240 s
